Data reported in ChEMBL document CHEMBL3352044, “Synthesis and structure-activity relationship studies of N-benzyl-2-phenylpyrimidin-4-amine derivatives as potent USP1/UAF1 deubiquitinase inhibitors with anticancer activity against nonsmall cell lung cancer” (J Med Chem, 2014).
The source made the active and inactive calls. The calls are words filed in the database; no cut-off is given here.

test system: Liver microsome; assay: Half life in rat liver microsomes in presence of NADPH; format: ADME; settings: not given
In short: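 Rat liver microsomes with NADPH; half-life in minutes.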

t1/2 [min] | SMILES
22 | Cc1cnc(-c2ccccc2C(C)C)nc1NC(C)(C)c1ccc(-n2ccnn2)cc1
9.5 | [2H]C([2H])([2H])C([2H])(c1ccccc1-c1ncc(C)c(NCc2ccc(-n3ccnn3)cc2)n1)C([2H])([2H])[2H]
6.2 | Cc1cnc(-c2ccccc2C2CC2)nc1NCc1ccc(-c2cccnc2)cc1
10 | [2H]C([2H])([2H])C([2H])(c1ccccc1-c1ncc(C)c(NC(C)(C)c2ccc(-n3ccnn3)cc2)n1)C([2H])([2H])[2H]
> 30 | Cc1cnc(-c2ccccc2C2COC2)nc1NCc1ccc(-c2cccnc2)cc1
21 | Cc1cnc(-c2ccccc2C(F)F)nc1NCc1ccc(-n2ccnn2)cc1
5.1 | Cc1cnc(-c2ccccc2C2CCC2)nc1NCc1ccc(-n2ccnn2)cc1
5.8 | Cc1cnc(-c2ccccc2C(C)C)nc1NCc1ccc(-c2cccnc2)cc1
7.9 | [2H]C([2H])([2H])C(c1ccccc1-c1ncc(C)c(NCc2ccc(-n3ccnn3)cc2)n1)C([2H])([2H])[2H]
12 | [2H]C([2H])(Nc1nc(-c2ccccc2C(C)C)ncc1C)c1ccc(-n2ccnn2)cc1
> 30 | Cc1cnc(-c2ccccc2C2COC2)nc1NCc1ccc(-n2ccnn2)cc1
13 | [2H]C([2H])(Nc1nc(-c2ccccc2C([2H])(C([2H])([2H])[2H])C([2H])([2H])[2H])ncc1C)c1ccc(-n2ccnn2)cc1

target: T1, Ubiquitin carboxyl-terminal hydrolase 1/WD repeat-containing protein 48 (Homo sapiens, UniProt O94782+Q8TAF3); assay: Inhibition of human USP1/UAF1 in human […] cells assessed as increase in Ub-PCNA measured after 4 hrs by Western blotting analysis; format: cell-based; settings: not given
T1 sequence (O94782 whole entry): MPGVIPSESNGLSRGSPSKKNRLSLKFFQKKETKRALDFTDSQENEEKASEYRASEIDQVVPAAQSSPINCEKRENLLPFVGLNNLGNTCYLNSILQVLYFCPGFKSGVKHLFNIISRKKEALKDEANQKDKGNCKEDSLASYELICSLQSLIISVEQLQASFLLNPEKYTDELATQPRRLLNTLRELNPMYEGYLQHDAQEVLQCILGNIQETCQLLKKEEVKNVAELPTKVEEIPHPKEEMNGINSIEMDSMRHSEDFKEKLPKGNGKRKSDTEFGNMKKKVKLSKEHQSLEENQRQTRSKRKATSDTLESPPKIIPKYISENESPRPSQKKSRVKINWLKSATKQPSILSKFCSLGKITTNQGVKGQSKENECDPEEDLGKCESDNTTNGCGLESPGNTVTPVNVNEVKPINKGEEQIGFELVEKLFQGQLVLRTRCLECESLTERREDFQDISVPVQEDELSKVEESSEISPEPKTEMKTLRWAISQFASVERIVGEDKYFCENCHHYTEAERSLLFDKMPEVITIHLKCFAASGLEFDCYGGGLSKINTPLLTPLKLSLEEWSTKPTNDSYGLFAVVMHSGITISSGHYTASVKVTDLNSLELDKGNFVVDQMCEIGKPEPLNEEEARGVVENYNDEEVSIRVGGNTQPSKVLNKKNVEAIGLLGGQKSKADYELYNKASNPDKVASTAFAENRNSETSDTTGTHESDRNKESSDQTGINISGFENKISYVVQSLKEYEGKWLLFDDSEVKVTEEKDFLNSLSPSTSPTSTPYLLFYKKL
T1 sequence (Q8TAF3 whole entry): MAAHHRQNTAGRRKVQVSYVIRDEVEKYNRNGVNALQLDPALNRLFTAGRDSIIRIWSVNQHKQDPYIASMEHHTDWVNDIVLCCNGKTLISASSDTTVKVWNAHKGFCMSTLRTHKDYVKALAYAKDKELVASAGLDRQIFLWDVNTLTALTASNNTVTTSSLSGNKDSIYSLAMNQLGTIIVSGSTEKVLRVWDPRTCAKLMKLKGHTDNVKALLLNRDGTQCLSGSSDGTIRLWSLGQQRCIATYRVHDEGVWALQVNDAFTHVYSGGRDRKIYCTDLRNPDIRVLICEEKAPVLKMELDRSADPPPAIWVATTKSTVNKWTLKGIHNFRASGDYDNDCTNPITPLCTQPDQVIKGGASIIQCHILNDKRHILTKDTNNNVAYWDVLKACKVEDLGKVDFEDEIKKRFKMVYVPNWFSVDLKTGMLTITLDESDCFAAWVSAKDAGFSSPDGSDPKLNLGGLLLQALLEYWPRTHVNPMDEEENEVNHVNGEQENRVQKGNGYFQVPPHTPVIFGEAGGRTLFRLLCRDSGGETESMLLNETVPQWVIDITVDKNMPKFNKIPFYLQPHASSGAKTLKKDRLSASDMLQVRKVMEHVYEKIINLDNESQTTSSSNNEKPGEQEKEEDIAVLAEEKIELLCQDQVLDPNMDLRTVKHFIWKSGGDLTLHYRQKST

inhibition | SMILES
Dose-dependent effect | FC(F)(F)c1ccccc1-c1nc(NCc2cccs2)c2ccccc2n1
Dose-dependent effect | Cc1cnc(-c2ccccc2C(C)C)nc1NCC1CCN(c2cccnc2)CC1

target: T1, Ubiquitin carboxyl-terminal hydrolase 1/WD repeat-containing protein 48; assay: Inhibition of human USP1/UAF1 in human […] cells assessed as increase in Ub-PCNA measured at 1 uM after 4 hrs by Western blotting analysis; format: cell-based; settings: not given

Activity | SMILES
Active | Cc1cnc(-c2ccccc2C(C)C)nc1NCC1CCN(c2cccnc2)CC1

test system: not listed separately; assay: Cytotoxicity against human H1299 cells assessed as reduction in colony formation at 5 uM after 7 days; format: functional; settings: NCI-H1299, 168 h, read-out: INH
In short: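 H1299 cells seeded at 200 cells/well, attached overnight, then exposed to 5 μM compound or equal volume DMSO. After 7 days, fixed with 20% methanol and stained with 0.1% crystal violet; percent survival scored versus DMSO control.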

SMILES | inhibition at 5 µM [%]
CC(C)c1ccccc1-c1nc(NCc2ccc(-c3cccnc3)cc2)c2occc2n1 | > 70
Cc1cnc(-c2ccccc2C(C)C)nc1NCc1ccc(-n2ccnc2)cc1 | > 70
COc1cnc(-c2ccccc2C(C)C)nc1NCc1ccc(-c2cccnc2)cc1 | > 70
Cc1cnc(-c2ccccc2C(C)C)nc1NCC1CCN(c2cccnc2)CC1 | > 70

target: T1, Ubiquitin carboxyl-terminal hydrolase 1/WD repeat-containing protein 48; assay: Inhibition of human USP1/UAF1 in human H1299 cells assessed as reduction in colony formation up to 25 uM after 7 days; format: cell-based; settings: not given

inhibition | SMILES
inactive | Cc1cnc(-c2ccccc2C2COC2)nc1NCc1ccc(-n2ccnn2)cc1

target: Ubiquitin carboxyl-terminal hydrolase 1/WD repeat-containing protein 48 (Homo sapiens, UniProt O94782); assay: Inhibition of human USP1/UAF1 using ubiquitin-rhodamine110 substrate by fluorescence assay; settings: not given
Sequence (O94782 whole entry): as the sequence (O94782 whole entry) above
Sequence (Q8TAF3 whole entry, further chain): as the sequence (Q8TAF3 whole entry) above

IC50 [nM] | SMILES
6200 | COc1ccc(CNc2nc(-c3ccccc3C(F)(F)F)nc3ccccc23)cc1
2700 | FC(F)(F)c1ccccc1-c1nc(NCc2ccc(-c3cccc(Cl)c3)cc2)c2ccccc2n1
590 | Cc1cnc(-c2ccccc2C(C)C)nc1NC(C)(C)c1ccc(-n2ccnn2)cc1
110 | CSc1cnc(-c2ccccc2C(C)C)nc1NCc1ccc(-c2cccnc2)cc1
190 | CC(C)c1ccccc1-c1ncc(N(C)C)c(NCc2ccc(-c3cccnc3)cc2)n1
120 | Cc1nc(-c2ccccc2C(C)C)nc(NCc2ccc(-c3cccnc3)cc2)c1C
110 | CC(C)c1ccccc1-c1nc(NCc2ccc(-c3cccnc3)cc2)c2sccc2n1
50 | Cc1ccc(-c2ccc(CNc3nc(-c4ccccc4C(C)C)ncc3C)cc2)cn1
180 | Cc1cnc(-c2ccccc2C2CC2)nc1NCc1ccc(-c2cccnc2)cc1
8900 | FC(F)(F)c1ccccc1-c1nc(NCC#Cc2cccnc2)c2ccccc2n1
1100 | FC(F)(F)c1ccccc1-c1nc(NCc2ccc(-c3cccnc3)cc2)c2ccccc2n1
21000 | Cc1cccc(C(CO)Nc2nc(-c3ccccc3C(C)C)ncc2C)c1 (centres undefined)
4800 | FC(F)(F)c1ccccc1-c1nc(NCc2ccc(Cl)cc2)c2ccccc2n1
10400 | FC(F)(F)c1ccccc1-c1nc(NCc2ccc(Cl)c(Cl)c2)c2ccccc2n1
2100 | Clc1ccccc1-c1nc(NCc2ccc(-c3cccnc3)cc2)c2ccccc2n1
7900 | FC(F)(F)c1ccccc1-c1nc(NCc2cccs2)c2ccccc2n1
1600 | Brc1ccccc1-c1nc(NCc2ccc(-c3cccnc3)cc2)c2ccccc2n1
1100 | Cc1ccccc1-c1nc(NCc2ccc(-c3cccnc3)cc2)c2ccccc2n1
13600 | Cc1cnc(-c2ccccc2C(C)C)nc1NCC1CCN(C2COC2)CC1
160 | CC(C)c1ccccc1-c1nc2c(c(NCc3ccc(-c4cccnc4)cc3)n1)CCC2
760 | [2H]C([2H])([2H])C([2H])(c1ccccc1-c1ncc(C)c(NC(C)(C)c2ccc(-n3ccnn3)cc2)n1)C([2H])([2H])[2H]
90 | Cc1ccc(N2CCC(CNc3nc(-c4ccccc4C(C)C)ncc3C)CC2)cn1
210 | Cc1cc(NCc2ccc(-c3cccnc3)cc2)nc(-c2ccccc2C(C)C)n1
2900 | CC(C)c1ccccc1-c1nc2c(c(NCc3ccc(-c4cccnc4)cc3)n1)CNC2

IC50 [nM] | SMILES
1400 | FC(F)c1ccccc1-c1nc(NCc2ccc(-c3cccnc3)cc2)c2ccccc2n1
21700 | Cc1cnc(-c2ccccc2C(C)C)nc1NCC1CN(c2cccnc2)C1
280 | CC(C)c1ccccc1-c1nc(NCc2ccc(-c3cccnc3)cc2)c2ccsc2n1
860 | CC(C)c1ccccc1-c1nc2c(c(NCc3ccc(-c4cccnc4)cc3)n1)CCNC2
10400 | FC(F)(F)c1ccccc1-c1nc(NCc2ccc(N3CCOCC3)cc2)c2ccccc2n1
180 | CC(C)c1ccccc1-c1nc(NCc2ccc(-c3cccnc3)cc2)c2ccccc2n1
3000 | FC(F)(F)c1ccccc1-c1nc(NCc2ccc(-c3cncnc3)cc2)c2ccccc2n1
2200 | FC(F)(F)c1ccccc1-c1nc(NCc2ccc(-c3ccc(Cl)c(Cl)c3)cc2)c2ccccc2n1
4900 | FC(F)(F)c1cc(-c2ccc(CNc3nc(-c4ccccc4C(F)(F)F)nc4ccccc34)cc2)ccn1
1300 | Cc1cnc(-c2ccccc2C(C)C)nc1NCc1cccnc1
820 | Cc1cnc(-c2ccccc2C(F)F)nc1NCc1ccc(-n2ccnn2)cc1
270 | Cc1cnc(-c2ccccc2C(C)C)nc1NCc1cccs1
6500 | Fc1ccccc1-c1nc(NCc2ccc(-c3cccnc3)cc2)c2ccccc2n1
80 | CC(C)c1ccccc1-c1nc(NCc2ccc(-c3cccnc3)cc2)c2occc2n1
300 | Cc1cnc(-c2ccccc2C(C)C)nc1NCc1ccc(-n2ccnc2)cc1
180 | Cc1cnc(-c2ccccc2C2CCC2)nc1NCc1ccc(-n2ccnn2)cc1
940 | COc1ccccc1-c1nc(NCc2ccc(-c3cccnc3)cc2)c2ccccc2n1
8400 | FC(F)(F)c1ccccc1-c1nc(NCc2ccc3c(c2)OCO3)c2ccccc2n1
70 | COc1cnc(-c2ccccc2C(C)C)nc1NCc1ccc(-c2cccnc2)cc1
9800 | FC(F)(F)c1ccccc1-c1nc(NCc2ccc(C3CCCCC3)cc2)c2ccccc2n1
8900 | FC(F)(F)c1ccc(CNc2nc(-c3ccccc3C(F)(F)F)nc3ccccc23)cc1
8700 | CC(=O)c1ccccc1-c1ncc(C)c(NCc2ccc(-c3cccnc3)cc2)n1
320 | Cc1cnc(-c2ccccc2C(C)C)nc1NCc1ccc(-c2ccnc(C(F)(F)F)c2)cc1
5700 | N#Cc1ccc(CNc2nc(-c3ccccc3C(F)(F)F)nc3ccccc23)cc1

IC50 [nM] | SMILES
70 | Cc1cnc(-c2ccccc2C(C)C)nc1NCc1ccc(-c2cccnc2)cc1
140 | Cc1cnc(-c2ccccc2C(C)C)nc1NCC1CCN(c2cnccn2)CC1
150 | CC(C)c1ccccc1-c1nccc(NCc2ccc(-c3cccnc3)cc2)n1
310 | CC(C)c1ccccc1-c1ncc(N)c(NCc2ccc(-c3cccnc3)cc2)n1
260 | CC(C)c1ccccc1-c1nc(NCc2ccc(-c3cccnc3)cc2)c2cccn2n1
5900 | Cc1cnc(-c2ccccc2C(C)C)nc1NCc1ccc(-c2nnn[nH]2)cc1
780 | CCc1ccccc1-c1nc(NCc2ccc(-c3cccnc3)cc2)c2ccccc2n1
3100 | FC(F)(F)c1ccccc1-c1nc(NCc2ccccc2)c2ccccc2n1
10500 | Cc1cnc(-c2ccccc2CO)nc1NCc1ccc(-c2cccnc2)cc1
130 | Cc1cccc(CNc2nc(-c3ccccc3C(C)C)ncc2C)c1
3400 | Fc1ccc(CNc2nc(-c3ccccc3C(F)(F)F)nc3ccccc23)cc1
80 | Cc1cnc(-c2ccccc2C(C)C)nc1NCc1ccc(-c2ccc(F)nc2)cc1
80 | Cc1cnc(-c2ccccc2C(C)C)nc1NCC1CCN(c2cccnc2)CC1
1900 | FC(F)(F)c1ccccc1-c1nc(NCc2ccc(-c3ccncc3)cc2)c2ccccc2n1
800 | Cc1cnc(-c2ccccc2C(C)C)nc1NCC1CCN(c2cccnc2)C1 (centres undefined)
120 | CC(C)c1ccccc1-c1nc(NCc2ccc(-c3cccnc3)cc2)c2nc[nH]c2n1
110 | CC(C)c1ccccc1-c1ncc(F)c(NCc2ccc(-c3cccnc3)cc2)n1
5100 | Cc1ccc(CNc2nc(-c3ccccc3C(F)(F)F)nc3ccccc23)s1
7800 | O=[N+]([O-])c1ccccc1-c1nc(NCc2ccc(-c3cccnc3)cc2)c2ccccc2n1
3700 | FC(F)(F)c1ccccc1-c1nc(NCc2ccc(-c3ccccc3)cc2)c2ccccc2n1
3600 | FC(F)(F)c1ccccc1-c1nc(NCc2ccc(-c3ccc(Cl)cc3)cc2)c2ccccc2n1
2000 | Cc1cnc(-c2ccccc2C(C)O)nc1NCc1ccc(-c2cccnc2)cc1 (centres undefined)

target: T1, Ubiquitin carboxyl-terminal hydrolase 1/WD repeat-containing protein 48; assay: as above; settings: not given

IC50 | SMILES
Not Active | FC(F)(F)c1ccc(-c2nc(NCc3ccc(-c4cccnc4)cc3)c3ccccc3n2)cc1
Not Active | Cc1cnc(-c2ccccc2C(C)C)nc1NCC1CCN(C)CC1
Not Active | c1cncc(-c2ccc(CNc3nc(N4CCOCC4)nc4ccccc34)cc2)c1
Not Active | Cc1cnc(-c2ccccc2C2COC2)nc1NCc1ccc(-c2cccnc2)cc1
Not Active | c1cncc(-c2ccc(CNc3nc(-n4ccnc4)nc4ccccc34)cc2)c1
Not Active | c1cncc(-c2ccc(CNc3nc(C4CCCC4)nc4ccccc34)cc2)c1
Not Active | FC(F)(F)c1cccc(-c2nc(NCc3ccc(-c4cccnc4)cc3)c3ccccc3n2)c1
Not Active | Cc1cnc(-c2ccccc2C2COC2)nc1NCc1ccc(-n2ccnn2)cc1
Not Active | c1cncc(-c2ccc(CNc3nc(N4CCCC4)nc4ccccc34)cc2)c1
